The values that follow come from ChEMBL document CHEMBL1154352, “Toll-like receptor 7 selective synthetic oligoribonucleotide agonists: synthesis and structure-activity relationship studies” (J Med Chem, 2009).

Activity calls are given as the source filed them. The rule behind the calls is not given here.

The test system of data set [1] is PBMC. As to the kind of experiment: Immunomodulatory activity in human PBMC assessed as induction of MIP1alpha at 50 ug/ml after 24 hrs. The data set is classed as functional, cell-based. The method in brief: (§1)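 Human PBMCs plated at 5 × 10^6 cells/mL; compounds dissolved in PBS added at various concentrations, 37 °C for 24 h. Supernatant cytokines/chemokines quantified with human Luminex multiplex kit.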

The subject of data set [2] is PBMC. As to the kind of experiment: Immunomodulatory activity in human PBMC assessed as induction of IL12 at 50 ug/ml after 24 hrs. The data set is classed as functional, cell-based. The method in brief:
as §1

The subject of data set [3] is PBMC. As to the kind of experiment: Immunomodulatory activity in human PBMC assessed as induction of IL1-beta at 50 ug/ml after 24 hrs. The format is functional, cell-based. The method in brief: as §1
Data set [4] can be described thus: Metabolic stability in human serum assessed as full length product remaining after 10 mins by HPLC. The format is ADME, cell-free. The settings on record: read-out: Stability. The method in brief: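 About 0.5 A260 units compound in 1% human serum in PBS, 37 °C; aliquot taken at 10 min, analysed by anion-exchange HPLC for percent intact full-length product.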

The species entered for data set [5] is Homo sapiens. As to the kind of experiment: Ratio of human TLR7 activity to human TLR8 activity. The method in brief:
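TLR7/TLR8 ratio computed from fold NF-κB (SEAP reporter) activation in HEK293 cells stably expressing human TLR7 versus TLR8, compounds at 50 μg/mL, 18 h exposure; representative of three independent experiments.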

For data set [6], the species on record is Homo sapiens. As to the kind of experiment: Immunostimulatory activity in human pDC assessed as induction of IP10 at 100 ug/ml after 24 hrs. The format is functional. The method in brief:
(§2)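 Human pDCs plated at 1 × 10^6 cells/mL; compounds in PBS added, 37 °C for 24 h; supernatant cytokines/chemokines by human Luminex multiplex kit.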

For data set [7], the species on record is Homo sapiens. As to the kind of experiment: Immunostimulatory activity in human mDC assessed as induction of TNFalpha at 100 ug/ml after 24 hrs. The format is functional. The method in brief:
(§3)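 Human mDCs isolated from PBMCs by CD19+ B-cell depletion then BDCA1 positive selection; plated at 1 × 10^6 cells/mL, compounds in PBS, 37 °C for 24 h; supernatant cytokines by human Luminex multiplex. Representative of four independent experiments.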

The species entered for data set [8] is Homo sapiens. As to the kind of experiment: Immunostimulatory activity in human mDC assessed as induction of IFNalpha at 100 ug/ml after 24 hrs. The data set is classed as functional. The method in brief: as §3
Data set [9] deals with Mus musculus. As to the kind of experiment: Immunomodulatory activity in C57BL/6 mouse assessed as induction of IL12 release at 25 mg/kg, sc after 2 hrs by ELISA. The data set is classed as functional, organism-based. Further details: dose 25 mg/kg. The method in brief:
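Female C57BL/6 wild-type mice, 5–8 weeks old, n=3; compounds given subcutaneously at 10 or 25 mg/kg. Retro-orbital blood at 2 h; serum cytokines by mouse Luminex multiplex or IL-12 ELISA.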

The species entered for data set [10] is Homo sapiens. As to the kind of experiment: Immunostimulatory activity in human pDC assessed as induction of IL6 at 100 ug/ml after 24 hrs. The format is functional. The method in brief: as §2
Data set [11] has as its system PBMC. The experiment in a line: Immunomodulatory activity in human PBMC assessed as induction of IFNalpha at 50 ug/ml after 24 hrs. The data set is classed as functional, cell-based. The method in brief:
as §1

Data set [12] relates to PBMC. As to the kind of experiment: Immunomodulatory activity in human PBMC assessed as induction of MCP1 at 50 ug/ml after 24 hrs. The data set is classed as functional, cell-based. The method in brief: as §1
The target of data set [13] is T1, Toll-like receptor 7 (Homo sapiens) (UniProt Q9NYK1).
T1 sequence (whole entry): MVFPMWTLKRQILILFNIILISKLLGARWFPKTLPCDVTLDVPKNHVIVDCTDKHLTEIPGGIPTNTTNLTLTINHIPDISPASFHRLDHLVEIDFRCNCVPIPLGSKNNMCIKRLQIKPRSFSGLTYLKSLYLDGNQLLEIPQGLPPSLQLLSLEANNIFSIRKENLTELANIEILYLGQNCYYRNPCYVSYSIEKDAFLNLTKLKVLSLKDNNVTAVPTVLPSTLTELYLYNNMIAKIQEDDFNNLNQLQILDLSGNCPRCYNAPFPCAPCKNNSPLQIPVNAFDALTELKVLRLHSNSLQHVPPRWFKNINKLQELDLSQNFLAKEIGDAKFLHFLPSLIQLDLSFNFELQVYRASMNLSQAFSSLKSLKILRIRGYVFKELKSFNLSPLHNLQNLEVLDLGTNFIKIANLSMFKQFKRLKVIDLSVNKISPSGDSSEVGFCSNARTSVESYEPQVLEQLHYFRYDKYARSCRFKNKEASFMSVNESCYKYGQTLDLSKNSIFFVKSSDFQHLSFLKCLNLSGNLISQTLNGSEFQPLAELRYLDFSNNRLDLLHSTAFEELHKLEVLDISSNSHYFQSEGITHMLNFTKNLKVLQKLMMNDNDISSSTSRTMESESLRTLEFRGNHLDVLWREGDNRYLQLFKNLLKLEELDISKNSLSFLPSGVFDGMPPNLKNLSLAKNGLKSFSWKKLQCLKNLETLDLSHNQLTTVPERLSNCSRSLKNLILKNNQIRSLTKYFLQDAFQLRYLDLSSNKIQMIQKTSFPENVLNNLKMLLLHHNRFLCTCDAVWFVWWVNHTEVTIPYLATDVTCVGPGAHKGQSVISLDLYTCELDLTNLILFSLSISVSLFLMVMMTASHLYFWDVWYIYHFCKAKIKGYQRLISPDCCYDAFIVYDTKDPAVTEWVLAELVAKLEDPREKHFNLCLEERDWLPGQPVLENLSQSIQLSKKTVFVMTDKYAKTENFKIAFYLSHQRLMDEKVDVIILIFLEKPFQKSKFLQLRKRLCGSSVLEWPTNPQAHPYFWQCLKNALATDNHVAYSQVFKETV
The experiment in a line: Activation of human TLR7 expressed in HEK293XL assessed as fold induction of NF-kappaB activity at 50 ug/ml after 18 hrs by reporter gene assay relative to control. The method in brief: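 HEK293 cells stably expressing human TLR7 or TLR8, transiently transfected with SEAP reporter plasmid; medium replaced, SIMRA compounds added, 18 h incubation. Supernatant SEAP measured by QuantiBlue; expressed as fold increase in NF-κB activity over PBS control. Tabulated data at 50 μg/mL, representative of three independent experiments.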

The species named for data set [14] is Homo sapiens. As to the kind of experiment: Immunostimulatory activity in human mDC assessed as induction of IP10 at 100 ug/ml after 24 hrs. The format is functional. The method in brief:
as §3

The subject of data set [15] is PBMC. The experiment in a line: Immunomodulatory activity in human PBMC assessed as induction of IL6 after 24 hrs. The format is functional, cell-based. The method in brief:
as §1

The species entered for data set [16] is Homo sapiens. The experiment in a line: Immunostimulatory activity in human mDC assessed as induction of IL12 at 100 ug/ml after 24 hrs. The data set is classed as functional. The method in brief: as §3
Data set [17] deals with PBMC. The experiment in a line: Immunomodulatory activity in human PBMC assessed as induction of IP10 at 50 ug/ml after 24 hrs. The format is functional, cell-based. The method in brief:
as §1

The subject of data set [18] is PBMC. As to the kind of experiment: Immunomodulatory activity in human PBMC assessed as induction of TNFalpha at 50 ug/ml after 24 hrs. The format is functional, cell-based. The method in brief:
as §1

The target in data set [19] is Toll-like receptor 3 (Homo sapiens) (UniProt O15455). As to the kind of experiment: Activation of human TLR3 expressed in HEK293 assessed as induction of NF-kappaB activity reporter gene assay. The data set is classed as cell-based. (Reporter assays use an easily measured gene product as a stand-in for the process of interest.)
Toll-like receptor 3 (Homo sapiens), sequence (O15455 whole entry): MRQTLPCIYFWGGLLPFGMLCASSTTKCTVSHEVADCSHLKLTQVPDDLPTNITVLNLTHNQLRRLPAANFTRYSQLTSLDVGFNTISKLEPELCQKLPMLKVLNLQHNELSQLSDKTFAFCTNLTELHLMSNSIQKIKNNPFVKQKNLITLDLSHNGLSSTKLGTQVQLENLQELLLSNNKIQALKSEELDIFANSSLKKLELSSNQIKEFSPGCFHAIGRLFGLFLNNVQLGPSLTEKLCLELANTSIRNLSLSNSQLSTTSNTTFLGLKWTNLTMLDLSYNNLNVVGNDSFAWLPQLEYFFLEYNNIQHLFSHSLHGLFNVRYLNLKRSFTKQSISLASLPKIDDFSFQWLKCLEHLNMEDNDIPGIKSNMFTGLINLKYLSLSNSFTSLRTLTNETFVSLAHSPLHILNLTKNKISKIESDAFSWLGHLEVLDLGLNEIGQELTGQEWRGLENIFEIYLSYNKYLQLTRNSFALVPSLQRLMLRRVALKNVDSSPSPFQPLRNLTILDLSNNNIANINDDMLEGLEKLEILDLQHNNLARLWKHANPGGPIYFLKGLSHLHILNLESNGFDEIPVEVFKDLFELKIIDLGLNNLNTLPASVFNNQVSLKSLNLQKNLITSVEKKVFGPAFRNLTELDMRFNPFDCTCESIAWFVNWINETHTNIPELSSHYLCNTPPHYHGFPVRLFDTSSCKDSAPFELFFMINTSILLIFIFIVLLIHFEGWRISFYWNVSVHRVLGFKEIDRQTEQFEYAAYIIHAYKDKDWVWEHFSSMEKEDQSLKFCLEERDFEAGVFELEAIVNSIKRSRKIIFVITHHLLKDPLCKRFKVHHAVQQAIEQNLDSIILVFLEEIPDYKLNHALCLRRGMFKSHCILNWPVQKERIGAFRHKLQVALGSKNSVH
Data set [20] deals with PBMC. As to the kind of experiment: Immunomodulatory activity in human PBMC assessed as induction of MIP1beta at 50 ug/ml after 24 hrs. The data set is classed as functional, cell-based. The method in brief:
as §1

Data set [21] is filed under the species Homo sapiens. The experiment in a line: Immunostimulatory activity in human mDC assessed as induction of IL6 at 100 ug/ml after 24 hrs. The data set is classed as functional. The method in brief: as §3
Data set [22] concerns PBMC. The experiment in a line: Immunomodulatory activity in human PBMC assessed as induction of IL6 at 50 ug/ml after 24 hrs. The data set is classed as functional, cell-based. The method in brief: as §1
Data set [23] is filed under the species Homo sapiens. As to the kind of experiment: Immunostimulatory activity in human pDC assessed as induction of IFNalpha at 100 ug/ml after 24 hrs. The format is functional. The method in brief: as §2

In the case of `Nc1ccn([C@@H]2O[C@H](COP(=O)(S)O[C@H]3[C@@H](O)[C@H](n4cnc5c(N)ncnc54)O[C@@H]3COP(=O)(S)O[C@H]3[C@@H](O)[C@H](n4cnc5c(N)ncnc54)O[C@@H]3CO)[C@@H](OP(=O)(S)OC[C@H]3O[C@@H](n4ccc(=O)[nH]c4=O)[C@H](O)[C@@H]3OP(=O)(S)OC[C@H]3O[C@@H](n4ccc5c(=O)[nH]c(N)nc54)[C@H](O)[C@@H]3OP(=O)(S)OC[C@H]3O[C@@H](n4cnc5c(N)ncnc54)[C@H](O)[C@@H]3OP(=O)(S)OC[C@H]3O[C@@H](n4ccc(N)nc4=O)[C@H](O)[C@@H]3OP(=O)(S)OC[C@H]3O[C@@H](n4ccc5c(=O)[nH]c(N)nc54)[C@H](O)[C@@H]3OP(=O)(S)OC[C@H]3O[C@@H](n4ccc(N)nc4=O)[C@H](O)[C@@H]3OP(=O)(S)OC[C@H]3O[C@@H](n4ccc(=O)[nH]c4=O)[C@H](O)[C@@H]3OP(=O)(S)OC[C@H]3O[C@@H](n4ccc(=O)[nH]c4=O)[C@H](O)[C@@H]3OP(=O)(S)OCC(O)COP(=O)(S)O[C@H]3[C@@H](O)[C@H](n4ccc(=O)[nH]c4=O)O[C@@H]3COP(=O)(S)O[C@H]3[C@@H](O)[C@H](n4ccc(=O)[nH]c4=O)O[C@@H]3COP(=O)(S)O[C@H]3[C@@H](O)[C@H](n4ccc(N)nc4=O)O[C@@H]3COP(=O)(S)O[C@H]3[C@@H](O)[C@H](n4ccc5c(=O)[nH]c(N)nc54)O[C@@H]3COP(=O)(S)O[C@H]3[C@@H](O)[C@H](n4ccc(N)nc4=O)O[C@@H]3COP(=O)(S)O[C@H]3[C@@H](O)[C@H](n4cnc5c(N)ncnc54)O[C@@H]3COP(=O)(S)O[C@H]3[C@@H](O)[C@H](n4ccc5c(=O)[nH]c(N)nc54)O[C@@H]3COP(=O)(S)O[C@H]3[C@@H](O)[C@H](n4ccc(=O)[nH]c4=O)O[C@@H]3COP(=O)(S)O[C@H]3[C@@H](O)[C@H](n4ccc(N)nc4=O)O[C@@H]3COP(=O)(S)O[C@H]3[C@@H](O)[C@H](n4cnc5c(N)ncnc54)O[C@@H]3COP(=O)(S)O[C@H]3[C@@H](O)[C@H](n4cnc5c(N)ncnc54)O[C@@H]3CO)[C@H]2O)c(=O)n1` (stereo partly drawn), the Activity was 2200 pg/mL in data set [1]; 223 pg/mL in data set [2]; 47 pg/mL in data set [3]; 434 pg/mL in data set [11]; 42100 pg/mL in [12]; “Dose-dependent effect” in data set [15]. In addition, the Activity in [17] was determined as 1020 pg/mL; in [18] it was 39 pg/mL; in [20] it was 5880 pg/mL; in data set [22] it was 791 pg/mL. Further, in data set [4], the remaining at 10 min worked out at 87%. The Ratio in [5] turned out to be 53.8. The outcome in data set [6], in data set [7], in data set [8], in data set [9], in data set [10] and in data set [14] was Active. In addition, the outcome in data set [16], in data set [21] and in data set [23] was Active. The fold change (FC) in [13] is 21.5. In addition, in data set [19], the result was inactive.
